Paper PMC7116037 (Structure (London, England : 1993), 2020)
Where a SMILES comes first, the peptide text is derived from it. [ ]: non-standard residue; d: D form. pT = C[C@@H](OP(=O)(O)O)[C@H](N)C(=O)O; pS = N[C@@H](COP(=O)(O)O)C(=O)O

Tests used:
rat βarr2 = rat βarr2 (Rattus norvegicus, UniProt P29067); assay: Isothermal titration calorimetry of C7pp binding to full-length βarr2; details: 298 K, 20 mM Tris-HCl pH 8.0, 200 mM NaCl
Outline: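 Rat βarr2 (1–410 WT), expressed in E. coli BL21(DE3)pLysS, in 20 mM Tris-HCl pH 8.0, 200 mM NaCl at 100 μM or 30 μM in the cell, degassed at 295 K. Titration at 298 K: 2.5 μL of C7pp ([…] syringe solution) injected every 200 s with gentle stirring. Binding constant and stoichiometry fitted from the titration curve; n = 3 independent experiments.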

βarr2 = assay: HDX-MS profile of βarr2 upon C7pp binding; design: species or system Rattus norvegicus; details: 100 μM βarr2, 500 μM peptide, 1 h at room temperature
[1] = system: truncated version of βarr2; assay: HDX-MS profile of truncated βarr2 upon co-incubation with C7pp; design: species or system Rattus norvegicus; details: truncated βarr2 lacking residues 357–410; data not shown
[2] = target: Rattus norvegicus wild-type β-arrestin 2 (βarr2 1-410) (Rattus norvegicus) (UniProt P29067); assay: ITC
Rattus norvegicus wild-type β-arrestin 2 (βarr2 1-410) (Rattus norvegicus), sequence (P29067 whole entry): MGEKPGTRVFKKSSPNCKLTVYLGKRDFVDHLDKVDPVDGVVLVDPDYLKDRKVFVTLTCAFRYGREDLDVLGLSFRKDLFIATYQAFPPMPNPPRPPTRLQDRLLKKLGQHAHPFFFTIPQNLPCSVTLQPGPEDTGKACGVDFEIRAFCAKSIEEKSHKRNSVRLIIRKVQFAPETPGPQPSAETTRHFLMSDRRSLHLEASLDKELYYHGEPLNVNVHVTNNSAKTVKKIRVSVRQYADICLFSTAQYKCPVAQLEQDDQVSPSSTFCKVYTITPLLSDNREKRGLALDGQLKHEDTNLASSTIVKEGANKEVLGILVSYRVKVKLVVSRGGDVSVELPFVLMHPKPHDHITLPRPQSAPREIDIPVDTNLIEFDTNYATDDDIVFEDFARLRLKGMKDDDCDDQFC

rat βarr2, sequence (P29067 whole entry): as above

| binding behaviour (ITC) (rat βarr2) | Kd [2] | Molecule | HDX-MS: helix formation in the finger loop (βarr2) | HDX profile of truncated βarr2 upon co-incubation [1] |
| --- | --- | --- | --- | --- |
| monophasic binding with βarr2 |  | CC[C@H](C)[C@H](N)C(=O)N[C@@H](Cc1ccccc1)C(=O)N[C@@H](CCCCN)C(=O)N[C@@H](Cc1ccc(O)cc1)C(=O)N[C@@H](COP(=O)(O)O)C(=O)N[C@@H](C)C(=O)N[C@@H](CCCCN)C(=O)N[C@H](C(=O)NCC(=O)N[C@@H](CC(C)C)C(=O)N[C@H](C(=O)N[C@@H](CCCCN)C(=O)N[C@@H](CC(C)C)C(=O)N[C@H](C(=O)N[C@@H](CC(=O)O)C(=O)O)[C@@H](C)CC)[C@@H](C)OP(=O)(O)O)[C@@H](C)OP(=O)(O)O [C7pp] (H-IFKY[pS]AK[pT]GL[pT]KLID-OH; N-terminus and C-terminus assumed) | did not indicate a helix formation in the finger loop | did not change upon co-incubation with C7pp |
|  | 3.08 µM | CXCR7 phosphopeptide (C7pp) |  |  |
